This is a sample that favours compounds with a hit; in the whole collection about 2.7% have one here.
zVAD death inh: L929 zVAD cell death inhibition; L929 zVAD necroptosis rescue, ATP luminescence, 24 h; with zVAD 60 µM; viability rescue, % at 10 µM; actives 0.38% (n = 220,000); AID 1377;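 active = activation, scaled between plate controls, above about 75%, limit read from the data; inactive = activation under that limit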;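 note: 0% = zVAD with DMSO and 100% = DMSO alone without zVAD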
Wee1 degr inh: blocks degradation of human Wee1 kinase; P30291; actives 1.2% (n = 220,000); HeLa Luc-Wee1K328M stability, luciferase luminescence; 100% = proteasome inhibitor MG132 effect; reporter increase, % at 5 µM;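 active = activation above the mean of all tested compounds plus 3 SD, set per screening run, cut at about 8.8% in these data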;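 note: cells exposed to compound for 20 h before luminescence read; 0% = DMSO alone and 100% = MG132 at 30 µM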
PfM18AAP inh-1: PfM18AAP enzyme inhibition; recombinant PfM18AAP, H-Glu-NHMec fluorogenic cleavage; inhibition, % at 7.35 µM; actives 1.2% (n = 290,000);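 active = inhibition above the campaign mean inhibition over all tested compounds plus 3 SD, cut at about 28% in these data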;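 note: 0% = plate median of test compound wells and 100% = 2 mM ZnCl2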
TNF necrop inh: TNF-alpha cell death inhibition in Jurkat FADD-/- cells | Jurkat FADD-/- TNF necroptosis rescue, ATP luminescence, 24 h; 0 = TNF only, 100 = no-TNF cells | activation (protection from cell death), % at 10 µM | actives 0.068% (n = 220,000);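 active = activation, meaning protection from cell death, of at least 50% relative to plate controls; inactive = activation below 50%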;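 note: necroptosis triggered by 40 ng/mL TNF-alpha added together with compound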
RBBP9 inhibitor: blocks human serine hydrolase RBBP9; O75884; actives 0.2% (n = 220,000); recombinant RBBP9, FP-Rh probe fluorescence polarization; inhibition, % at 7.94 µM;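 active = inhibition above the campaign mean of all tested compounds plus 3 SD, cut at about 14% in these data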;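 note: plate controls were DMSO wells with RBBP9 for no effect and wells lacking RBBP9 protein for full effect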
Target sequence (O75884 whole entry, looked up): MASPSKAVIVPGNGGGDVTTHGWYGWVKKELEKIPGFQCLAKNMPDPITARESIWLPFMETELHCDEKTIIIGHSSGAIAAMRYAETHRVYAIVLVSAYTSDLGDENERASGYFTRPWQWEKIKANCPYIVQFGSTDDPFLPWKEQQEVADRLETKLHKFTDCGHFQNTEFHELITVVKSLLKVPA
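system = RBBP9 protein | input = RBBP9 at 2.5 µM in dispensed solution, before mixing | measured by = fluorescence polarization (mP), excitation 525 nm, emission 598 nm | incubation = enzyme-compound preincubation 30 min, then probe labeling 45 min, 25 °C | buffer or medium = Tris-NaCl-Pluronic buffer, pH 8.0 | compound = single dose 7.94 µM | also added = FP-Rh probe, 375 nM dispensing solution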
p97 inhibitor: human p97 ATPase inhibition; P55072; recombinant p97 ATPase, Kinase-Glo ATP luminescence, 3 h; inhibition, % at 8 µM; actives 0.42% (n = 220,000); AID 1481; in the data active = inhibition above about 15%;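 note: 0% = DMSO vehicle and 100% = wells lacking enzyme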
PfM18AAP inh-2: PfM18AAP inhibition, confirmation; shares compounds with PfM18AAP inh-1; recombinant PfM18AAP, H-Glu-NHMec fluorogenic cleavage; inhibition, % at 7.35 µM; actives 28% (n = 2,400);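 active = mean inhibition over replicate wells above the hit cutoff set for the earlier primary screen, cut at about 29% in these data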;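 note: 0% = median of test compound wells and 100% = 2 mM ZnCl2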
CTSL1 counter: Cathepsin L (human) inhibition, confirmation | shares compounds with PfM18AAP inh-1 | AID 2178 | 2,400 tested, under 10 active | inhibition, % at 5.96 µM | purified cathepsin L1, Z-Leu-Arg-MCA fluorescence;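 active = average inhibition across replicates above the hit cutoff set in the earlier primary screen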;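 note: 0% = median of test compound wells and 100% = Z-Phe-Ala-diazomethylketone 1 µM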
Target sequence (P07711 whole entry, looked up): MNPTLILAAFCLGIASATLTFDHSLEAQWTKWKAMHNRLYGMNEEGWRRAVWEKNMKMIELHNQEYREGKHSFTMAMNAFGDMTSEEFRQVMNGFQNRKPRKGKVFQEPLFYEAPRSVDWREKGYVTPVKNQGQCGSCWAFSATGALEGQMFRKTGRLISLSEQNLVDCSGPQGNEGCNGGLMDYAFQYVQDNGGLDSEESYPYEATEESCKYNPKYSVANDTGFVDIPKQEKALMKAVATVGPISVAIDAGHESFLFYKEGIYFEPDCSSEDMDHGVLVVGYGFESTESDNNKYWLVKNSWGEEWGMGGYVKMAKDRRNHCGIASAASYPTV
An asterisk follows results filed as active; · = no result shown.

SMILES | zVAD death inh | Wee1 degr inh | PfM18AAP inh-1 | TNF necrop inh | RBBP9 inhibitor | p97 inhibitor | PfM18AAP inh-2 | CTSL1 counter
Cc1ccsc1-c1n[nH]c(=S)n1CC(C)C | 0 | 0 | 34* | 0 | -5 | -3 | -13 | 5
COc1ccc(OC)c(C2NC(=S)NC3=C2N2CCC3CC2)c1 (centres undefined) | 0 | -2 | 44* | -1 | -13 | 0 | -49 | 1
CCCCNS(=O)(=O)c1ccc(NC(=O)C(Sc2ccccc2)c2ccccc2)cc1 (centres undefined) | 2 | 3 | -1 | 4 | -53 | 2 | · | ·
COc1ccc(/C=N/NC(=O)CN(c2ccc(OC)cc2)S(=O)(=O)c2ccccc2)cc1 | 1 | 1 | 5 | 1 | -3 | 4 | · | ·
O=S(=O)(c1ccc(Br)s1)N1CCN(c2ccc(F)cc2)CC1 | · | · | 15 | · | · | · | · | ·
O=c1[nH][nH]c(=S)n1-c1ccccc1C(F)(F)F | 0 | 2 | 61* | 2 | -5 | 3 | 18 | -3
O=C(CSc1nc2ccccc2s1)Nc1ccc(Cl)c(C(=O)O)c1 | 1 | -1 | 7 | -1 | -7 | 0 | · | ·
O=C(Nc1ccccc1C(=O)O)c1ncn[nH]1 | 0 | 0 | 77* | -2 | -5 | 4 | 58* | -1
O=C(CC(c1ccccc1)c1ccccc1)Nc1ccc(Cl)cn1 | 1 | 1 | -4 | -8 | -6 | 3 | · | ·
CC(C)c1cc2c(c(O)c1O)[C@@]13CCCC(C)(C)C1CC2OC3=O (some centres undefined) | · | · | 68* | · | · | · | 48* | -4
C/C(=N\Nc1ccc(C(=O)O)cc1)c1ccc(Br)cc1 | 1 | 3 | 32* | 0 | -15 | 7 | -22 | 5
COc1ccccc1N(C1=NCCCS1)S(=O)(=O)c1ccc(C(C)(C)C)cc1 | 0 | 1 | 4 | 0 | 1 | 1 | · | ·
OCCn1c(-c2ccc3c(c2)OCO3)csc1=Nc1ccccc1 | 0 | -1 | 37* | -2 | 2 | 5 | -52 | 3
O=C(CCCCC(=O)Nc1ccccc1Cl)Nc1ccccc1Cl | · | · | -2 | · | · | · | · | ·
Cc1ccccc1S(=O)(=O)Oc1cccc2c(O)cccc12 | · | · | 5 | · | · | · | · | ·
O=C(O)c1cc2nccc(-c3ccc(F)cc3)n2n1 | 1 | -2 | 3 | -1 | -2 | 5 | · | ·
Cc1cccc(C(=O)Nc2cccc(C(=O)N3CCOCC3)c2)c1 | 0 | -2 | 4 | 1 | -7 | -3 | · | ·
Cc1sc2nc(CSc3ncn[nH]3)[nH]c(=O)c2c1C | 3 | -2 | 72* | -1 | -4 | 2 | 71* | -3
CCN(CC)P(=O)(Nc1ccc([N+](=O)[O-])cc1)c1c(C)nn(CCC#N)c1NC(=O)c1ccc(Cl)cc1 (centres undefined) | · | · | 58* | · | · | · | 8 | -1
CCOC(=O)Nc1ccc(S(=O)(=O)Nn2cnnc2)cc1 | 0 | -3 | 41* | 1 | 0 | 11 | 47* | -1
CC(=O)Nc1ccc(NC(=O)CSc2nc3[nH]ncc3c(=O)n2-c2ccccc2)cc1 | · | · | 49* | · | · | · | 1 | -6
Cc1cc(C)n2nc(C(=O)Nc3cccc(S(=O)(=O)N(C)c4ccccc4)c3)nc2n1 | 0 | -3 | -8 | -2 | 3 | -4 | · | ·
O=S(=O)(Nn1cnnc1)c1ccccc1Cl | -1 | 1 | 36* | -1 | -2 | 3 | 43* | 0
CCOc1ccc(S(=O)(=O)Nc2ncn[nH]2)cc1 | · | · | 46* | · | · | · | 33* | -5
Cc1cc(SCC(=O)N/N=C/c2ccc(O)c(O)c2)nc2ccccc12 | · | · | 56* | · | · | · | 43* | 2
Cc1ccc(C(=O)N/N=C\c2ccc([N+](=O)[O-])o2)cn1 | 6 | 5 | 34* | -11 | 7 | 0 | -45 | 6
O=C(O)CCCCCN1C(=O)C(O)=C(C(=O)/C=C/c2ccccc2)C1c1ccc2c(c1)OCO2 (centres undefined) | 0 | 0 | 55* | 1 | 0 | 2 | -1 | 2

Source: PubChem BioAssay (several laboratories)
